For assay [1], the target named is NACHT, LRR and PYD domains-containing protein 3 (Mus musculus, UniProt Q8R4B8). The assay can be described thus: Inhibition of NLRP3 inflammasome activation in mouse J774.A1 cells assessed as reduction in LPS-stimulated IL-1beta level pretreated for 1 hr followed by nigericin treatment for 1 hr by ELISA. Format: cell-based. Put shortly: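 J774A.1 cells (DMEM, 10% FBS) primed with LPS 1 μg mL−1 for 5 h, compound 1 h, then nigericin 10 μM for 1 h. Supernatant IL-1β by ELISA; IC50 from three separate determinations.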
Sequence of NACHT, LRR and PYD domains-containing protein 3 (Q8R4B8 whole entry, the tested form may be a part): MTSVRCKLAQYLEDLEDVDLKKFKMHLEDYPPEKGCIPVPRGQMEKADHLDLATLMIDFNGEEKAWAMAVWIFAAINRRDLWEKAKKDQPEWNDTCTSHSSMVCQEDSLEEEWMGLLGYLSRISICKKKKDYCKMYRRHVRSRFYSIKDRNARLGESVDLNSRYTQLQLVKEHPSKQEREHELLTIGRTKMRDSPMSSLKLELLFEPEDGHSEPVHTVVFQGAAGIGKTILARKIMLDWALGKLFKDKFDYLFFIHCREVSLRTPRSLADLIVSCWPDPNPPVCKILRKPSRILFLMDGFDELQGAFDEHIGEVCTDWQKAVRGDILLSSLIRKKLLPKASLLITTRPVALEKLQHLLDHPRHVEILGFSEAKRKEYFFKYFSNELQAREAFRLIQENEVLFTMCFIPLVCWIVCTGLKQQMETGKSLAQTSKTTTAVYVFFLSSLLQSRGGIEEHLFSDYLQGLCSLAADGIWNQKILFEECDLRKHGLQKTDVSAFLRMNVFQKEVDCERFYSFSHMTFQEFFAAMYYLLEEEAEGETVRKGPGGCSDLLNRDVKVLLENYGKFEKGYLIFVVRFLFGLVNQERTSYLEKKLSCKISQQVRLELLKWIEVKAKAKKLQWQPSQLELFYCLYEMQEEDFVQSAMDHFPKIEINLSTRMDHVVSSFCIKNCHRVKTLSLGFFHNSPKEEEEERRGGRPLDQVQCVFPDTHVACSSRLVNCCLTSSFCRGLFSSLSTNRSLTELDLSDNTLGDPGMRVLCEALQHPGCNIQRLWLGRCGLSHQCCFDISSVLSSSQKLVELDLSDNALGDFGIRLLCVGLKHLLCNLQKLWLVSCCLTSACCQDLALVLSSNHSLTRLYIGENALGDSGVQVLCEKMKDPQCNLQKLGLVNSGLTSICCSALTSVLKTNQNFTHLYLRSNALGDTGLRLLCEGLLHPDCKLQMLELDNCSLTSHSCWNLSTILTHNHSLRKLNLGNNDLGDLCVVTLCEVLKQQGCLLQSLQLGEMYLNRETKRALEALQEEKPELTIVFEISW

Assay [2] concerns Mus musculus. The experiment in a line: Anti-colitis activity against DSS-induced ulcerative colitis mouse model assessed as decrease in hemafecia at 10 mg/kg/day, po treated for 9 days. The assay is classed as functional, organism-based. The following applies: time 9.0 day. Put shortly:
(§1)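 DSS colitis: 2.5% DSS in drinking water days 1–7, water days 8–9. Salicylazosulfapyridine given daily by intragastric gavage, 10 mg kg−1. Body weight and fecal blood recorded daily; colon length measured at sacrifice on day 9.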

In assay [3] the test system is Mus musculus. The experiment in a line: Anti-colitis activity against DSS-induced ulcerative colitis mouse model assessed as increase in body weight at 10 mg/kg/day, po treated for 9 days. Format: functional, organism-based. The following applies: time 9.0 day. Put shortly: as §1
For assay [4], the system named is Colon. The assay can be described thus: Anti-colitis activity against DSS-induced ulcerative colitis mouse model assessed as increase in crypt architecture in colon tissue at 10 mg/kg/day, po for 9 days by H and E staining based analysis. The assay is classed as functional, organism-based. The conditions noted are these: time 9.0 day. Put shortly:
(§2)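 H&E-stained colon sections (×20) scored for inflammatory cell infiltration, goblet cell depletion and crypt architecture. Samples were taken on day 9 from mice given 2.5% DSS water days 1–7 and daily intragastric SASP 10 mg kg−1.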

Assay [5] relates to Colon. The assay can be described thus: Anti-colitis activity against DSS-induced ulcerative colitis mouse model assessed as decrease in infiltration of inflammatory cells in colon tissue at 10 mg/kg/day, po for 9 days by H and E staining based analysis. Format: functional, organism-based. The conditions noted are these: time 9.0 day. The procedure, abridged: as §2
For assay [6], the system named is Mus musculus. The experiment in a line: Anti-colitis activity against DSS-induced ulcerative colitis mouse model assessed as increase in colon length at 10 mg/kg/day, po treated for 9 days. Format: functional, organism-based. The conditions noted are these: time 9.0 day. Put shortly: as §1
The test system of assay [7] is Colon. The experiment in a line: Anti-colitis activity against DSS-induced ulcerative colitis mouse model assessed as increase in goblet cells in colon tissue at 10 mg/kg/day, po for 9 days by H and E staining based analysis. The assay is classed as functional, organism-based. The conditions noted are these: time 9.0 day. The procedure, abridged: as §2

Structures are written as SMILES. pIC50: −log10 of the molar value. Calls of active or inactive are those of the source. The calls are words filed in the database; no cut-off is given here.

On to `CCN(CC)C(=O)CNC(=O)c1ccc(C(=O)/C=C/c2cc(C)c(O)c(C)c2)cc1`, for which the pIC50 in assay [1] was 5.23.

In the case of `CCOC(=O)CSc1ccc(C(=O)/C=C/c2cc(C)c(O)c(C)c2)cc1`, the pIC50 in assay [1] was 5.31. With `O=C(O)c1cc(/N=N/c2ccc(S(=O)(=O)Nc3ccccn3)cc2)ccc1O`, the result in assay [2] and in assay [3] was inactive. The outcome in assay [4], in assay [5], in assay [6] and in assay [7] was Active. Turning to `Cc1cc(/C=C/C(=O)c2ccc(C(=O)N[C@@H](Cc3ccccc3)C(=O)O)cc2)cc(C)c1O`, the pIC50 in assay [1] is 5.47.

As to `Cc1cc(/C=C/C(=O)c2ccc(C(=O)O)cc2)cc(C)c1O`, the pIC50 in assay [1] was less than 4.30. With `Cc1cc(/C=C/C(=O)c2ccc(C(=O)NCC(=O)Nc3ccccc3)cc2)cc(C)c1O`, in assay [1], the pIC50 was less than 4.30.

Take `COC(=O)C1(C(=O)Nc2ccc(C(=O)/C=C/c3cc(C)c(O)c(C)c3)cc2)CC1`: the pIC50 in assay [1] is 5.52. Still for that read-out and setting: the figure for `CCOC(=O)c1ccc(C(=O)/C=C/c2cc(C)c(O)c(C)c2)cc1` is 5.08; for `CCN(CC)C(=S)Sc1ccc(C(=O)/C=C/c2cc(C)c(O)c(C)c2)cc1` it is 4.57; for `CNC(=O)CNC(=O)c1ccc(C(=O)/C=C/c2cc(C)c(O)c(C)c2)cc1` it is 5.52. Still for that read-out and setting: the figure for `Cc1cc(/C=C/C(=O)c2ccc3c(c2)COC32CNC2)cc(C)c1O` is 5.28.

Turning to `CSc1ccc(C(=O)/C=C/c2cc(O)cc(O)c2)cc1`, the pIC50 in assay [1] was 5.80. In the case of `Cc1cc(/C=C/C(=O)c2ccc(NC(=O)CCN(C)C)cc2)cc(C)c1O`, in assay [1], the negative logarithm of the IC50 (pIC50) was 5.22.

With `COC(=O)[C@H](Cc1ccccc1)NC(=O)c1ccc(C(=O)/C=C/c2cc(C)c(O)c(C)c2)cc1`, the pIC50 in assay [1] was 5.96.

Regarding `Cc1cc(/C=C/C(=O)c2ccc(C(=O)NCC(=O)O)cc2)cc(C)c1O`, the pIC50 in assay [1] is less than 4.30. In the case of `CCNC(=O)CNC(=O)c1ccc(C(=O)/C=C/c2cc(C)c(O)c(C)c2)cc1`, the pIC50 in assay [1] is 5.40. On to `CCN(CC)C(=S)SCCC(=O)Nc1ccc(C(=O)/C=C/c2cc(C)c(O)c(C)c2)cc1`, for which the pIC50 in assay [1] is 5.42.

Take `COc1ccc(C(=O)/C=C/c2cc(C)c(O)c(C)c2)cc1`: in assay [1], the pIC50 was 4.84. Still for that read-out and setting: the figure for `CSc1ccc(C(=O)/C=C/c2cc(C)c(O)c(C)c2)cc1` is 5.44. On the same count and under the same terms, the result for `COC(=O)CNC(=O)c1ccc(C(=O)/C=C/c2cc(C)c(O)c(C)c2)cc1` reads 5.97; that for `Cc1cc(/C=C/C(=O)c2ccc(C(=O)NCC(=O)N(C)C)cc2)cc(C)c1O`, 5.22.

These data come from ChEMBL document CHEMBL5357044, “Discovery of a dual-acting inhibitor of interleukin-1β and STATs for the treatment of inflammatory bowel disease” (RSC Med Chem, 2024).
